Legend:
[1] = system: HepG2 2.2.15; experiment: Inhibition of Hsc70 mRNA expression in human HepG2(2.2.15) cells at 100 ug/ml after 24 hrs by RT-PCR analysis; type: functional; settings: HepG2 2.2.15, 24 h
Procedure, shortened: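 HepG2.2.15 cells seeded at 5 × 10^4 per well in Opti-MEM with 10% FBS, grown for one day, then exposed to compound at 100 μg/mL for 24 h. Total RNA isolated with TRIZOL. Hsc70 mRNA measured by real-time RT-PCR with GAPDH as the reference gene.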

[2] = Cytotoxicity against human HepG2(2.2.15) cells after 9 days; type: cell-based; settings: read-out: TC50
Procedure, shortened: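 Cytotoxicity in HepG2.2.15 cells cultured for 9 days at 37 °C, seeded at 2 × 10^4 per well. TC50 is the concentration killing 50% of cells relative to untreated controls.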

[3] = system: Hepatitis B virus (human); experiment: Antiviral activity against HBV in human HepG2(2.2.15) cells assessed as reduction of viral DNA level after 9 days by RT-PCR analysis; settings: HepG2 2.2.15, 216 h
[4] = system: Hepatitis B virus; experiment: Antiviral activity against wild type HBV infected in human Huh7.5 cells assessed as reduction of viral replication at 37 ug/ml after 36 hrs; type: functional; settings: Huh-7, 36 h, read-out: INH
Procedure, shortened: (§1)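 Huh7.5 cells (DMEM, 10% inactivated FBS, 1% pen-strep) plated at 2 × 10^5 per well, incubated overnight, then transiently transfected for 24 h with pcDNA3.1 carrying the full wild-type or lamivudine-resistant (rtL180M + rtM204V) HBV genome. After a PBS wash, treated in fresh medium for 36 h. Replicative-intermediate HBV DNA measured by real-time PCR. Run twice; mean and SD.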

[5] = system: Hepatitis B virus; experiment: Antiviral activity against lamivudine-resistant HBV infected in human Huh7.5 cells assessed as reduction of viral replication at 37 ug/ml after 36 hrs; type: functional; settings: Huh-7, 36 h, read-out: INH
Procedure, shortened: (§2)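 Huh7.5 cells (2 × 10^5/well) were plated, incubated overnight, then transiently transfected for 24 h with pcDNA3.1 carrying wild-type or lamivudine-resistant HBV (rtL180M + rtM204V). After a PBS wash they got fresh medium with drug (0.16 μg/mL for line 6, 37 μg/mL for line 7) for 36 h. HBV DNA replicative intermediate was measured by real-time PCR; experiment run twice, mean and SD.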

[6] = system: Mus musculus; experiment: Acute toxicity in ICR mouse assessed as mortality at up to 750 mg/kg, po after 7 days; type: organism-based; set-up: dose 750 mg/kg, route oral; settings: in vivo, 168 h
Procedure, shortened: (§3)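 Male and female ICR mice (22.0 ± 1.0 g), 10 per group (5 male, 5 female), given a single oral dose of 0 (1% polysorbate-80 in saline), 250, 500 or 750 mg/kg. Survival and body weight were monitored for 7 days. Blood was then drawn for AST, ALT, BUN and CRE as liver and kidney function markers.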

[7] = Acute toxicity in po dosed ICR mouse assessed as mortality after 7 days; type: organism-based; settings: in vivo; procedure, shortened: as §3
[8] = system: Mus musculus; experiment: Acute toxicity in ICR mouse assessed as change in body weight at up to 750 mg/kg, po after 7 days; type: organism-based; set-up: dose 750 mg/kg, route oral; settings: in vivo, 168 h; procedure, shortened: as §3
[9] = system: Mus musculus; experiment: Acute toxicity in ICR mouse assessed as liver function at up to 750 mg/kg, po after 7 days; type: organism-based; set-up: dose 750 mg/kg, route oral; settings: in vivo, 168 h; procedure, shortened: as §3
[10] = system: Mus musculus; experiment: Acute toxicity in ICR mouse assessed as kidney function at up to 750 mg/kg, po after 7 days; type: organism-based; set-up: dose 750 mg/kg, route oral; settings: in vivo, 168 h; procedure, shortened: as §3
[11] = system: Hepatitis B virus; experiment: Antiviral activity against wild type HBV infected in human Huh7.5 cells assessed as reduction of viral replication at 0.16 ug/ml after 36 hrs; type: functional; settings: Huh-7, 36 h; procedure, shortened: as §1
[12] = system: Hepatitis B virus; experiment: Antiviral activity against lamivudine-resistant HBV infected in human Huh7.5 cells assessed as reduction of viral replication at 0.16 ug/ml after 36 hrs; type: functional; settings: Huh-7, 36 h; procedure, shortened: as §2

| SMILES | inhibition at 100 µg/mL [1] [%] | CC50 at 216 h [2] [µM] | IC50 [3] [µM] | further results |
| --- | --- | --- | --- | --- |
| COC1CC(=O)N2C[C@@H]3CCCN4CCC[C@@H]([C@H]34)[C@H]2C1 (stereo not given in full) | 48.6 | 1110 | 121 |  |
| CCOC1CC(=O)N2C[C@@H]3CCCN4CCC[C@@H]([C@H]34)[C@H]2C1 (stereo not given in full) | 74.1 | 481 | 9.55 | inhibition at 37 µg/mL [4]: 32%; inhibition at 37 µg/mL [5]: 35%; Activity [6]: Non-toxic; LD50 at 168 h [7]: > 750 mg/kg; Activity [8]: Non-toxic; Activity [9]: Non-toxic; Activity [10]: Non-toxic |
| O=C1CC(OCc2ccccc2)C[C@@H]2[C@H]3CCCN4CCC[C@@H](CN12)[C@@H]34 (stereo not given in full) | 24.7 | 136 | 14.4 |  |
| O=C(OC1CC(=O)N2C[C@@H]3CCCN4CCC[C@@H]([C@H]34)[C@H]2C1)c1ccccc1 (stereo not given in full) | 51 | 236 | 16.3 |  |
| O=C1CC(C[N+](=O)[O-])C[C@@H]2[C@H]3CCCN4CCC[C@@H](CN12)[C@@H]34 (stereo not given in full) | 35.8 | > 1000 | 54.5 |  |
| CNC1CC(=O)N2C[C@@H]3CCCN4CCC[C@@H]([C@H]34)[C@H]2C1 (stereo not given in full) | 40.1 | > 1000 | 168 |  |
| COC1C[C@@H]2[C@H]3CCCN4CCC[C@@H](CN2C(=O)C1OC)[C@@H]34 (stereo not given in full) | 39.3 |  |  |  |
| O=C1C(OCc2ccccc2)C(OCc2ccccc2)C[C@@H]2[C@H]3CCCN4CCC[C@@H](CN12)[C@@H]34 (stereo not given in full) | 45.4 | 37 | 2.76 |  |
| CCOC(=O)OC1C[C@@H]2[C@H]3CCCN4CCC[C@@H](CN2C(=O)C1OC(=O)OCC)[C@@H]34 (stereo not given in full) | < 10 |  |  |  |
| O=C(OC1C[C@@H]2[C@H]3CCCN4CCC[C@@H](CN2C(=O)C1OC(=O)c1ccc(F)c([N+](=O)[O-])c1)[C@@H]34)c1ccc(F)c([N+](=O)[O-])c1 (stereo not given in full) | 30.8 |  |  |  |
| CC(=O)OC1C[C@@H]2[C@H]3CCCN4CCC[C@@H](CN2C(=O)C1O)[C@@H]34.Cl (stereo not given in full) | 37.1 | > 1000 | 346 |  |
| Cl.O=C(CCl)OC1C[C@@H]2[C@H]3CCCN4CCC[C@@H](CN2C(=O)C1O)[C@@H]34 (stereo not given in full) | 88.2 | 1100 | 14 |  |
| CC(Cl)C(=O)OC1C[C@@H]2[C@H]3CCCN4CCC[C@@H](CN2C(=O)C1O)[C@@H]34.Cl (stereo not given in full) | 48.6 | > 1000 | 592 |  |
| Cl.O=C(OC1C[C@@H]2[C@H]3CCCN4CCC[C@@H](CN2C(=O)C1O)[C@@H]34)c1ccccc1 (stereo not given in full) | 34.5 | 136 | 42.6 |  |
| O=C(OC1C[C@@H]2[C@H]3CCCN4CCC[C@@H](CN2C(=O)C1O)[C@@H]34)c1ccc(F)c([N+](=O)[O-])c1 (stereo not given in full) | 43.4 |  |  |  |
| CCOC(=O)OC1C[C@@H]2[C@H]3CCCN4CCC[C@@H](CN2C(=O)C1O)[C@@H]34 (stereo not given in full) | 54.8 | 1000 | 23.9 |  |
| COC1=CC[C@@H]2[C@H]3CCCN4CCC[C@@H](CN2C1=O)[C@@H]34 | 39.7 |  |  |  |
| O=C1C(O)C(O)C[C@@H]2[C@H]3CCCN4CCC[C@@H](CN12)[C@@H]34 (stereo not given in full) [13,14-DIHYDROXYMATRINE] | 38.9 | > 1000 | 47.1 |  |
| O=C1CC(O)C[C@@H]2[C@H]3CCCN4CCC[C@@H](CN12)[C@@H]34 (stereo not given in full) [13-HYDROXYMATRINE] | 50.4 |  |  |  |
| O=C(O)P(=O)(O)O [FOSCARNET] |  | > 1000 | 106 |  |
| Nc1ccn([C@@H]2CS[C@H](CO)O2)c(=O)n1 [LAMIVUDINE] |  |  |  | inhibition at 0.16 µg/mL [11]: 64%; inhibition at 0.16 µg/mL [12]: 28% |
| O=C1CCC[C@@H]2[C@H]3CCCN4CCC[C@@H](CN12)[C@@H]34 [MATRINE] | 52.4 |  |  |  |
| O=C1CCC[C@@H]2[C@H]3CCC[N+]4([O-])CCC[C@@H](CN12)[C@@H]34 (stereo not given in full) [OXYMATRINE] | 55 |  |  |  |
| O=C1C=CC[C@@H]2[C@H]3CCC[N+]4([O-])CCC[C@@H](CN12)[C@@H]34 (stereo not given in full) [OXYSOPHOCARPINE] | 15.3 |  |  |  |
| O=C1C=CC[C@@H]2[C@H]3CCCN4CCC[C@@H](CN12)[C@@H]34 [SOPHOCARPINE] | 21.6 |  |  |  |
